The source of these data is PubChem BioAssay AID493019 (Circadian Research, Kay Laboratory, University of …, 2011).

The term IC50 denotes the concentration that gives 50% inhibition. A low value points to inhibition by little substance. In general, EC50 refers to the concentration that produces a half-maximal response. A low value points to an effect from little substance.

Assay [1] is described as follows: clock period lengtheners with kinase target profiling – cell-based, U2OS Bmal1-dLuc, CKIdelta, CKIalpha, ERK2, CDK7, mechanism study for circadian clock modulator project, late-stage follow-up (AID 493019). Particulars: U2OS Bmal1-dLuc circadian period lengthening, luminescence; for EC (10 h period change): measured here: 10 h period lengthening; for EC (15 h period change): measured here: 15 h period lengthening. In short, it runs like this: (§1)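 Material: Bmal1-dLuc U2OS cells and CKIalpha, CDK7 kinase reactions. Also added: 5 µM ATP for kinase assays. Doses: 10-point dilutions for period assay. Times: circadian recording 5 days, kinase reaction 3 h at 30 °C. Technique: luciferase luminescence every 100 min, Kinase-Glo residual-ATP luminescence for kinases. Read-out: Period-lengthening concentrations and kinase IC50.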

Assay [2] deals with Casein kinase I isoform alpha (Homo sapiens) (UniProt P48729). The description is as above. Particulars: U2OS Bmal1-dLuc circadian period lengthening, luminescence; for IC50: measured here: CKIalpha in vitro kinase. In short, it runs like this:
as §1

For assay [3], the target named is Casein kinase I isoform delta (Homo sapiens) (UniProt P48730). The description is as above. Particulars: U2OS Bmal1-dLuc circadian period lengthening, luminescence; for IC50: measured here: CKIdelta in vitro kinase. In short, it runs like this:
as §1

For assay [4], the target named is Cyclin-dependent kinase 7 (Homo sapiens) (UniProt P50613). The assay is described as above. Particulars: U2OS Bmal1-dLuc circadian period lengthening, luminescence; measured here: CDK7 in vitro kinase. The gist of the method: as §1
Assay [5] addresses Mitogen-activated protein kinase 1 (Homo sapiens) (UniProt P28482). The assay is described as above. Particulars: U2OS Bmal1-dLuc circadian period lengthening, luminescence; measured here: ERK2 in vitro kinase. The gist of the method:
as §1

Assay [6] has as its system U2OS Bmal1-dLuc circadian period lengthening, luminescence. Described as above. The gist of the method:
as §1

In turn, `CC(C)n1cnc2c(NCc3ccccc3)ncnc21` returned an EC (10 h period change) in assay [1] of 17 µM. Also, the EC (15 h period change) in assay [1] worked out at 38 µM. The concentration for half-maximal inhibition (IC50) in assay [2] was found to be 23 µM; in assay [3] it was 21 µM; in assay [4], 29 µM; in assay [5], 160 µM. For the same molecule, the EC (5 h period change) in assay [6] is 4400 nM.

Regarding `CC(C)n1cnc2c(NCc3cccc(C(F)(F)F)c3)ncnc21`, the EC (10 h period change) in assay [1] stood at 5.7 µM. Besides, the EC (15 h period change) in assay [1] stood at 13 µM. The results for the EC50 in assay [2] (measured here: CKIalpha cell PER1 degradation) and in assay [3] (measured here: CKIdelta cell PER1 degradation) were 9.2 µM and 9.7 µM, respectively. Further, the IC50 was 5.6 µM in assay [2], 8.8 µM in assay [3], 29 µM in assay [4] and 52 µM in assay [5]. Further, the EC (5 h period change) in assay [6] is 1500 nM.
